Screening results as filed in PubChem.
MEKK3 PB1 HTS – MEKK3-MEK5 PB1 interaction, increase or decrease | Q99759 | bead-based flow cytometry, Alexa488-MEK5 binding to MEKK3; actives lie on both sides; 0 = blocked by unlabeled MEK5, 100 = vehicle | binding response (% of control), % at 10 µM | hit rate 1.4% among 290,000 | AID 1529;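 active = binding response more than 3 SD above or below the average of its plate-row segment, actives on both sides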;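 also: Alexa488 bead fluorescence after subtracting the streptavidin-only scavenger bead signal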
ABCB1 block – inhibitors of human ABCB1 transporter, ABCG2 counter-screen | CCRF-Adr cells, JC-1 efflux, flow cytometry | hit rate 0.067% among 190,000 | P08183 | inhibition, % at 6.6 µM | AID 1326; in the data active = inhibition above about 40%;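 also: higher value means more JC-1 retained so stronger ABCB1 efflux block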
MEKK2mut PB1 HTS – signal of MEK5 binding to mutant human MEKK2 PB1 domain. bead flow cytometry, Alexa488-MEK5 binding to MEKK2 mutant. percent response, % at 10 µM. hit rate 0.35% among 290,000. AID 1530; in the data active = percent response above about 24%, passing the limit was not always enough
ABCG2 block – inhibitors of human ABCG2 transporter, ABCB1 counter-screen; AID 1325; inhibition, % at 6.6 µM; Q9UNQ0; IgMXP3 cells, JC-1 efflux, flow cytometry; hit rate 0.1% among 190,000;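 active = inhibition above 80%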
Target sequence (Q9UNQ0 whole entry, looked up): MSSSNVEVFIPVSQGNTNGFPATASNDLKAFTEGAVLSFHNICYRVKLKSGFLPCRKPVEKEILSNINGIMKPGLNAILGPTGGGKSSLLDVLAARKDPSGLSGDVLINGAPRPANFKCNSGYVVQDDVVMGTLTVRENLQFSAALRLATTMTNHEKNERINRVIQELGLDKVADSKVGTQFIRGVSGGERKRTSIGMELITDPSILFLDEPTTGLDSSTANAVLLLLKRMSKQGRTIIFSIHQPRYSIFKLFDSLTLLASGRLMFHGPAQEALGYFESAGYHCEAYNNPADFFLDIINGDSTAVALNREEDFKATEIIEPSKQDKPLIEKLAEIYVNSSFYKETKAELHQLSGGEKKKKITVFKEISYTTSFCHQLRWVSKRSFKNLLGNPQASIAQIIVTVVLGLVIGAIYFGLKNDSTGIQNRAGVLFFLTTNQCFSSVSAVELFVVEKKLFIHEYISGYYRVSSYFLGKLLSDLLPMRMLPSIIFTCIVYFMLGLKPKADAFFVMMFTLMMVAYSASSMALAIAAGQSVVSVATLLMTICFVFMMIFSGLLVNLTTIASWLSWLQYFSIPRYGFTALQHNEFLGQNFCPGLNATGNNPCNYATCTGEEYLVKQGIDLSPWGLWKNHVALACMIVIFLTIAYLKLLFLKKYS
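material = IgMXP3 (ABCG2) plus far-red-tagged CCRF-Adr (ABCB1) cells | amount = 3 million cells/mL, equal mix of both lines | also added = JC-1 transporter substrate | dosing = one concentration, 6.6 µM final | schedule = 10 min at 25 °C | measured by = flow cytometric JC-1 green MFI at 530 nm | read-out basis = percent efflux inhibition, scaled nicardipine 100% to DMSO 0%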
MEKK2 WT-MEK5 – raises or lowers MEK5 binding to wildtype human MEKK2 PB1 domain | binding response (% of control), % at 10 µM | Q9Y2U5 | AID 1531 | hit rate 1.1% among 290,000 | bead flow cytometry, Alexa488-MEK5 binding to MEKK2 WT; actives lie on both sides; in the data active = binding response below about 67% or above about 130%
Efflux pump inh – antifungal efflux pump inhibition, Nile Red retention; inhibition, % at 10 µM; S. cerevisiae Candida pump triplex; hit rate 0.44% among 330,000;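 active = plate passing quality check with inhibition over a set limit, or well fluorescence over plate mean plus 4 SD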;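 also: Nile Red retained in pooled yeast measured as flow cytometry median fluorescence; higher means more Nile Red kept so more efflux inhibition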
MEKK2wt confirm – raises or lowers MEK5 binding to wildtype human MEKK2, retest | shares compounds with MEKK3 PB1 HTS | bead flow cytometry, Alexa488-MEK5 binding to MEKK2 WT; actives lie on both sides | binding response (% of control), % at 10 µM | hit rate 2.4% among 5,900; in the data active = binding response below about 16% or above about 210%; inactive = in between
MEKK2mut-MEK5 – signal of MEK5 binding to mutant human MEKK2, retest; shares compounds with MEKK3 PB1 HTS; bead flow cytometry, Alexa488-MEK5 binding to MEKK2 mutant; AID 1893; percent response, % at 10 µM; hit rate 2% among 5,900; in the data active = percent response mostly above about 71%, no sharp cut-off; inactive = mostly below about 38%;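 also: higher means compound restores mutant binding toward wildtype level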
MEKK3-MEK5 inh – MEKK3-MEK5 PB1 inhibition, single concentration confirmation; shares compounds with MEKK3 PB1 HTS; bead flow cytometry, Alexa488-MEK5 binding to MEKK3; hits give low values; binding response (% of control), % at 10 µM; hit rate 1.8% among 5,900;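 active = binding response below 72% of control, or above a set upper limit, though filed actives all read lower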;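 also: lower values mean stronger disruption of MEK5 binding to MEKK3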
Numbers stand for hits; - = inactive; . = no result given; ! = not active in a repeat; [ ] = another dose, or the depositor's remark. Shown are actives, neighbours in structure and some others; about 2.5% of the full set was active somewhere.

SMILES | MEKK3 PB1 HTS | ABCB1 block | MEKK2mut PB1 HTS | ABCG2 block | MEKK2 WT-MEK5 | Efflux pump inh | MEKK2wt confirm | MEKK2mut-MEK5 | MEKK3-MEK5 inh
COc1ccc(-n2c(=O)c3ccccc3n(CC(=O)NC3CCCCC3)c2=O)cc1OC | - | - | - | - | - | - | . | . | .
COC(=O)N/N=C/c1cn(CCOc2ccccc2)c2ccccc12 | -1.0[inhibitor] | . | - | . | -17.0[inhibitor] | - | - | - | -
Cc1nn(Cc2c(F)c(F)c(F)c(F)c2F)c(C)c1NC(=O)c1nn(C)c(C)c1Br | - | . | - | . | - | - | . | . | .
O=C(Nc1ccc(SC(F)F)cc1)c1ccc2c(=O)n3c(nc2c1)CCC3 | . | . | . | . | . | - | . | . | .
COc1cccc(OC)c1-c1nn2c(-c3ccco3)nnc2s1 | 129.0 | - | - | - | - | - | - | - | -
C=CCN(C(=O)CSc1nc2c(sc3ccccc32)c(=O)n1CCN(CC)CC)c1ccccc1 | - | - | 65 | - | 192 | - | - | - | -
Nc1nc(NCCCN2CCOCC2)nc(Nc2ccccc2F)c1[N+](=O)[O-] | - | . | - | . | - | - | . | . | .
Cc1nc(COC(=O)c2ccc(CO)cc2)cs1 | 0.0[inhibitor] | - | - | - | 0.0[inhibitor] | - | - | - | -
Oc1ccc(O)c(-c2cnns2)c1 | 132 | - | - | - | - | - | - | - | -
CC(=O)Nc1c(C(=O)N2CCCCCC2)cnn1-c1ccccc1 | 81.0[inhibitor] | - | - | - | - | - | - | - | -
Cc1csc(=O)n1CCC(=O)OCC(=O)Nc1ncc(Cl)cc1Cl | . | . | . | . | . | - | . | . | .
Cc1ccc(S(=O)(=O)N2CCOCC2)cc1NC(=O)COc1ccc(C(=O)c2ccccc2)cc1 | . | . | . | . | . | - | . | . | .
CN(C)CCCN(C(=O)c1ccc(S(=O)(=O)N2CCc3ccccc32)cc1)c1nc2ccc(F)cc2s1 | - | . | 25 | . | 166 | - | - | - | -
CC(C)NC(=S)N/N=C/c1c[nH]c2ccccc12 | - | - | - | - | - | - | . | . | .
CC(=O)Oc1c(C)c2c3c(c1OC(C)=O)[C@@H](C)CC[C@@H]3[C@@H](C)C[C@H]2C=C(C)C | . | . | . | . | . | - | . | . | .
COc1ccc(CNC(=O)CCSCc2ccccc2Cl)c(OC)c1 | - | - | - | - | - | - | . | . | .
Cc1ccc(/C=N/NC(=O)c2cccs2)o1 | 128.0 | - | - | - | - | - | - | - | -
CCC(=O)N[C@@H]1CC(C(C)(C)NC(=O)CC)CC=C1C (stereo partly drawn) | 2.0[inhibitor] | - | - | - | 1.0[inhibitor] | - | - | - | -
CCOc1ccccc1NC(=O)NCc1cccnc1 | 43.0[inhibitor] | - | - | - | - | - | - | - | -
CN1CCN(S(=O)(=O)c2cccc(C(=O)Nc3nc(-c4ccccc4)cs3)c2)CC1 | . | - | . | - | . | - | . | . | .
N/C(=N\N=C/c1ccc(Br)cc1)N/N=C\c1ccc(Br)cc1 | - | - | 102.0 | - | 215.0 | - | - | - | -
CN1/C(=C\C(=O)c2cncc(Br)c2)C(C)(C)c2ccccc21 | - | - | - | - | - | - | . | . | .
COc1cccc(-c2nnc(-c3ccc(C(F)(F)F)cc3)o2)c1 | - | - | - | - | - | - | . | . | .
COc1ccccc1CNC(=O)CSc1nnc2c(Cl)cc(C(F)(F)F)cn12 | 137.0 | - | - | - | - | - | - | - | -
c1ccc(Cn2nnc3c(NCC4CCCO4)ncnc32)cc1 (stereo not drawn) | 61.0[inhibitor] | - | - | - | - | - | - | - | -
SMILES | MEKK3 PB1 HTS | ABCB1 block | MEKK2mut PB1 HTS | ABCG2 block | MEKK2 WT-MEK5 | Efflux pump inh | MEKK2wt confirm | MEKK2mut-MEK5 | MEKK3-MEK5 inh
CC(C)Oc1cccc(C(=O)NC(=S)Nc2ccc(N3CCN(C)CC3)cc2)c1 | 24.0[inhibitor] | . | - | . | - | - | - | - | -
CC(C)[C@H](NC(N)=O)C(=O)Nc1cccc([N+](=O)[O-])c1 | 143 | - | - | - | - | - | - | - | -
Cc1cnc(NC(=O)c2cc3ccccc3o2)s1 | - | - | - | - | - | - | . | . | .
O=C1CCCN2N=C(SCC(=O)N3CCCCC3)SC2=N1 | - | . | - | . | - | - | . | . | .
Cc1ccc(N(CC2=NCCN2)c2cccc(O)c2)cc1 | 35![inhibitor] | - | - | - | - | - | - | - | -
CCC(C)c1ccc(NC(=O)c2c([N+](=O)[O-])cnn2CC)cc1 (stereo not drawn) | - | . | - | . | - | - | . | . | .
COC(=O)c1c(NC(=O)/C=C/c2ccco2)sc2c1CCC2 | 134 | - | - | - | - | - | - | - | -
O=C(COc1ccc2c(c1)CCC2)N1CCN(c2ccccc2F)CC1 | 142 | - | - | - | - | - | - | - | -
Cc1ccc(NC(=O)CSc2nnc(-c3cccnc3)s2)cc1 | 8.0[inhibitor] | - | - | - | - | - | - | - | -
COc1cccc(NC(=S)NCCN2CCOCC2)c1 | 141.0 | - | - | - | - | - | - | - | -
Cn1c(Sc2nc3ccccc3n2C)nc2ccccc21 | - | - | - | - | - | - | . | . | .
Cc1ccc(NC(=O)CSc2nnc(-c3cccs3)n2Cc2ccco2)cc1 | - | - | - | - | - | - | . | . | .
COc1ccc(Cl)cc1NC(=O)C[n+]1ccccc1 | - | . | - | . | - | - | . | . | .
COc1ccccc1-c1coc2cc(O)cc(O)c2c1=O | - | - | - | - | - | - | . | . | .
CC(C)Oc1ccc(C(=O)N2CCCc3ccccc32)cc1 | 123 | - | - | - | - | - | - | - | -
CCN1CCN(CCCNC(=O)c2ccc3c(Cl)c4c(nc3c2)CCCC4)CC1 | - | . | - | . | - | - | . | . | .
Cc1nn(Cc2ccccc2)c(Cl)c1C(=O)OCC(=O)NC(=O)NC12CC3CC(CC(C3)C1)C2 | 145 | - | - | - | - | - | - | - | -
O=[N+]([O-])c1c(N2CCN(CCO)CC2)nc2ccccn12 | - | . | - | . | - | - | . | . | .
C/C(=N\NC(=O)c1cccc([N+](=O)[O-])c1)c1ccncc1 | 49[inhibitor] | - | - | - | - | - | - | - | -
Cn1c(=O)c2[nH]c(CCCC(=O)O)nc2n(Cc2ccccc2)c1=S | - | . | - | . | - | - | . | . | .
CCOC(=O)Cc1csc(NC(=O)COc2ccc(N(C)S(=O)(=O)c3ccc(C)cc3)cc2)n1 | 128 | - | - | - | - | - | - | - | -
